Experimental data of several laboratories.
Each line is one published result; the experiments were not run side by side.
Target: Tyrosine-protein kinase ABL2 (ABL2, Homo sapiens, UniProt P42684)

| SMILES | observed | mode | method | concentration | endpoint | value |
| --- | --- | --- | --- | --- | --- | --- |
| CCCCC(=O)Nc1ccc(-c2ccc3ncn(CCC)c(=O)c3c2)cn1 | binding |  | competition with immobilised ligand | 0.5 µM | remaining binding | 100% |
| C1=C/COCc2cc(ccc2OCCN2CCCC2)Nc2nccc(n2)-c2cccc(c2)COC/1 | binding |  |  | 0.1 µM | remaining binding | 74% |
| Cc1ccc(NC(=O)c2ccnc(C(F)(F)F)c2)cc1-c1cc(OCCO)nc(N2CCOCC2)c1 | binding |  | competition with immobilised ligand | 1 µM | remaining binding | 99% |
| COc1ccc2oc(-c3ccc4nc(N)oc4c3)c/c(=N\c3ccccc3NC(=O)CCN)c2c1 | binding |  |  | 1 µM | remaining binding | 101% |
| CC#CC(=O)N1CCC[C@H]1c1nc(-c2ccc(C(=O)Nc3ccccn3)cc2)c2c(N)nccn12 | enzyme activity | inhibitor |  | 1 µM | inhibition | 10% |
| C#Cc1cc(-c2cc(Nc3nc(N[C@@H](C)c4ccc(F)cn4)ncc3Cl)n[nH]2)ccc1C=O | enzyme activity | inhibitor |  | 0.2 µM | inhibition | 26.4% |
| CO[C@@H]1[C@H](N(C)C(=O)c2ccccc2)C[C@H]2O[C@]1(C)n1c3ccccc3c3c4c(c5c6ccccc6n2c5c31)C(=O)NC4 | enzyme activity | inhibitor |  | 1 µM | inhibition | 17% |
| COc1ccc2[nH]c3c4[nH]c5ccc(OC)cc5c4c4c(c3c2c1)C(=O)NC4=O | binding |  | competition with immobilised ligand | 1 µM | remaining binding | 82% |
